Compound activity deposited in PubChem by Broad Institute.
IDH1 mut inh – inhibitors of IDH1 R132H reductase, primary screen, biochemical, plate reader, single point | Isocitrate dehydrogenase [NADP] cytoplasmic (Homo sapiens), O75874 | diaphorase/resazurin fluorescence, 60 min | inhibition, % at 10 µM | 70,000 compounds, 0.18% hits; in the data active means inhibition above about 34%; inconclusive means no clear call, values can overlap the other calls; inactive means below about 11%;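 further: 0% = DMSO and 100% = no enzyme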
T cruzi growth-1 – T. cruzi intracellular proliferation inhibitors, primary screen, cell-based, beta-gal Tulahuen parasites, NIH3T3 host, luminescence. T. cruzi beta-gal in NIH3T3, GalScreen luminescence, 90 h. 77,000 compounds, 5.9% hits. inhibition, % at 8.34 µM;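 active means mean inhibition above about 93%, with at least 55% of replicates each passing it, limit read from the data, passing the limit was not always enough; inconclusive means only one of those two conditions holds; inactive means neither condition holds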
GASC1 inh – inhibitors of GASC-1 (KDM4C) histone demethylase, primary screen, biochemical, single concentration HTS; Lysine-specific demethylase 4C (Homo sapiens), Q9H3R0; inhibition, % at 12.5 µM; GST-KDM4C 2-372, H3K9me3 peptide, LANCE TR-FRET; 96,000 compounds, 0.15% hits;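 active means mean replicate inhibition above about 25%, with at least 55% of replicates also reaching it, limit read from the data, passing the limit was not always enough; inconclusive means only one of those two conditions met; inactive means neither condition met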
Target sequence (Q9H3R0 2-372 limits assumed): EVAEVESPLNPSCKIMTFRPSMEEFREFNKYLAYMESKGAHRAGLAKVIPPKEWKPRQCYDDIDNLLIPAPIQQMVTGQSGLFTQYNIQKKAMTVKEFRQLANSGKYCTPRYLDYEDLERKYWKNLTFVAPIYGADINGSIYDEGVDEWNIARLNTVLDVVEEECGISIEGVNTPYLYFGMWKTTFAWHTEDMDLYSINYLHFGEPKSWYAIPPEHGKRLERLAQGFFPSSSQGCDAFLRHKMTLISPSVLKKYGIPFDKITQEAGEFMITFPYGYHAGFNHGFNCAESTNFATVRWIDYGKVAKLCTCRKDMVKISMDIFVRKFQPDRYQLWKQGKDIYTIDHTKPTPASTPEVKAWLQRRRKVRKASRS
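System: N-terminal GST-fused human GASC-1 (KDM4C) fragment, residues 2-372; amount: enzyme final amount 10 nM; incubation: reaction 30 min RT, detection step 1 h RT; medium: HEPES buffer, pH 7.5, plus ascorbate; technique: LANCE TR-FRET, Eu antibody, ULight-streptavidin, EDTA, ex 340 nm, em 618/671 nm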
Pf Dd2 inh – P. falciparum Dd2 growth inhibitors, primary screen, SYBR Green fluorescence, single dose replicates; activity change, % at 10 µM; 94,000 compounds, 2.3% hits; 72 h; active compounds read low; in the data active means activity change below about -80%; inconclusive means no clear call, values can overlap the other calls
T cruzi growth-2 – T. cruzi intracellular proliferation inhibitors, confirmation, cell-based, NIH3T3 host, beta-gal parasite, luminescence, cherry-pick | T. cruzi beta-gal in NIH3T3, GalScreen luminescence, 90 h | shares compounds with T cruzi growth-1 | inhibition, % at 8.35 µM | 5,600 compounds, 72% hits;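 active means mean replicate inhibition above about 95% and at least 55% of replicates individually reaching it, limit read from the data; inconclusive means only one of the two criteria is met; inactive means neither criterion is met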
T cruzi growth-3 – inhibitors of intracellular T. cruzi replication, confirmation, NIH3T3 host cells, beta-gal parasites, cherry-pick, set 2; T. cruzi beta-gal in NIH3T3, GalScreen luminescence, 90 h; inhibition, % at 2.09 µM; shares compounds with T cruzi growth-1; 5,600 compounds, 21% hits;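 active means mean inhibition above about 95%, with at least 55% of replicates also reaching it, limit read from the data; inconclusive means meets just one of the two conditions; inactive means meets neither condition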;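 further: plate controls were neutral control median for no effect and positive control median for full effect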
NIH3T3 tox – cytotoxicity in mouse NIH/3T3 fibroblasts, confirmation, cytotoxicity control for T. cruzi proliferation inhibitor project, cell-based, cherry-pick, single point; NIH/3T3 viability, CellTiter-Glo ATP luminescence, 90 h; cytotoxicity (signal decrease), % at 8.35 µM; 5,600 compounds, 14% hits; shares compounds with T cruzi growth-1;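 active means mean signal decrease across replicates above about 35% based on untreated-well scatter, with enough replicates individually passing, limit read from the data; inconclusive means no rule stated though some were filed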;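 further: 0% = median of neutral control wells and 100% = median of positive control wells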
3T3 cytotox 2 – NIH/3T3 fibroblast cytotoxicity, confirmation, cytotoxicity control, cell-based, cherry-pick, single point, set 2. 5,600 compounds, 56% hits. shares compounds with T cruzi growth-1. NIH/3T3 viability, CellTiter-Glo ATP luminescence, 90 h. inhibition, % at 24.9 µM. AID 651744, 2012;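 active means mean loss of cell viability signal at or above a set limit, and enough replicates individually reaching it; inconclusive means meets only the mean limit or only the replicate share; inactive means meets neither condition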;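 further: 0% = median of neutral control wells and 100% = median of positive control wells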
Starred values were filed as active, the others as inactive. Sampled rows, rich in hits. Any-hit rate of the full collection: about 5.9%.

How did CC=Cc1ccc2n(c1=O)C[C@@H]1[C@@H](CO)[C@H](C(=O)N3CCOCC3)N(Cc3ccccc3)[C@H]21 (mixture of isomers) do in these assays?
T cruzi growth-1: 101*; GASC1 inh: 1; Pf Dd2 inh: -4; T cruzi growth-2: 100*; T cruzi growth-3: 6; NIH3T3 tox: 9; 3T3 cytotox 2: 13

Results for CCOc1ccccc1NC(=O)CSc1nc2ccccc2c(=O)n1-c1ccc(Cl)cc1 ?
IDH1 mut inh: 0

How did C[C@@H]1CN([C@@H](C)CO)S(=O)(=O)c2ccc(-c3ccncc3)cc2O[C@H]1CN(C)C(=O)CC1CC1 do in these assays?
IDH1 mut inh: 1; T cruzi growth-1: 118*; GASC1 inh: 5; Pf Dd2 inh: -6; T cruzi growth-2: 84; T cruzi growth-3: 86; NIH3T3 tox: 3; 3T3 cytotox 2: inconclusive

Results for COc1cccc(S(=O)(=O)N2C[C@@H](O)COC[C@@H]3O[C@@H](CC(=O)N4CCOCC4)CC[C@H]32)c1 ?
T cruzi growth-1: 8; GASC1 inh: 1; Pf Dd2 inh: 5

What do the screens show for `Cc1ccc(NC(=O)CSc2nnnn2C2CC3CCC2C3)cc1` (stereo not drawn)?
IDH1 mut inh: 0

How did COCC#Cc1ccc2c(c1)O[C@H](CN(C)S(=O)(=O)c1ccc(F)cc1)[C@H](C)CN([C@@H](C)CO)S2(=O)=O do in these assays?
IDH1 mut inh: 2; T cruzi growth-1: 101*; GASC1 inh: 5; Pf Dd2 inh: -53; T cruzi growth-2: 76; T cruzi growth-3: 18; NIH3T3 tox: 9; 3T3 cytotox 2: 55*

How did N#C[C@@H]1[C@H](c2ccc(C#CCC3CCCC3)cc2)[C@H](CO)N1C(=O)c1ccccn1 do in these assays?
T cruzi growth-1: 94; GASC1 inh: 0; Pf Dd2 inh: inconclusive

How did Cc1ccc(S(=O)(=O)N(C)C[C@@H]2OCCCC[C@H](C)Oc3ccc(NC(=O)Nc4ccc(F)cc4)cc3C(=O)N([C@@H](C)CO)C[C@H]2C)cc1 do in these assays?
IDH1 mut inh: 2; T cruzi growth-1: 106*; GASC1 inh: 0; Pf Dd2 inh: inconclusive; T cruzi growth-2: 102*; T cruzi growth-3: 53; NIH3T3 tox: -1; 3T3 cytotox 2: 8

How did CC(NS(=O)(=O)c1ccc(Cl)cc1)C(=O)Nc1ccccc1Sc1ccccc1 (stereo not drawn) do in these assays?
IDH1 mut inh: 0

How did O=C(CC1(O)C(=O)Nc2ccccc21)c1ccc(OCC(=O)N2CCOCC2)cc1 (stereo not drawn) do in these assays?
IDH1 mut inh: -1

How did CO[C@H](CN(C)C(=O)C1CCOCC1)[C@H](C)CN(C(=O)Nc1ccc(C(F)(F)F)cc1)[C@H](C)CO do in these assays?
IDH1 mut inh: 0; T cruzi growth-1: 113*; GASC1 inh: 1; Pf Dd2 inh: 12; T cruzi growth-2: 104*; T cruzi growth-3: 39; NIH3T3 tox: 11; 3T3 cytotox 2: 45*

How did Cc1cc(C)n(C(=O)c2ccc(COc3c(F)c(F)cc(F)c3F)o2)n1 do in these assays?
IDH1 mut inh: 0

Results for Cc1cc(Cn2ccc(C(F)(F)F)n2)c(C)c(-c2c(C#N)c(N)nc3c2CCCC3)c1 ?
IDH1 mut inh: 0

Results for CCCC#Cc1ccc2c(c1)O[C@@H](CN(C)S(=O)(=O)c1cccc(F)c1)[C@H](C)CN([C@H](C)CO)S2(=O)=O ?
IDH1 mut inh: 0; T cruzi growth-1: 123*; GASC1 inh: -2; Pf Dd2 inh: -22; T cruzi growth-2: 106*; T cruzi growth-3: 84; NIH3T3 tox: 51*; 3T3 cytotox 2: 96*

How did CN1c2ccc(C#Cc3cccnc3)cc2[C@@H]2[C@@H](CCN2C(=O)C2CCCCC2)[C@H]1CO do in these assays?
T cruzi growth-1: 119*; GASC1 inh: 1; Pf Dd2 inh: -42; T cruzi growth-2: 110*; T cruzi growth-3: 57; NIH3T3 tox: 41*; 3T3 cytotox 2: 42*

How did C[C@@H]1CN([C@@H](C)CO)S(=O)(=O)c2ccc(-c3cccc(C#N)c3)cc2O[C@@H]1CN(C)C(=O)c1ccccc1 do in these assays?
IDH1 mut inh: 0; T cruzi growth-1: 109*; GASC1 inh: -1; Pf Dd2 inh: -39; T cruzi growth-2: 104*; T cruzi growth-3: 56; NIH3T3 tox: 54*; 3T3 cytotox 2: 72*

How did CCn1c2ccccc2c2cc(/C=N/NC(=O)c3ccccc3O)ccc21 do in these assays?
IDH1 mut inh: 0

How did COC(=O)COc1ccc(NC(=O)c2ccc([N+](=O)[O-])c(C)c2)cc1 do in these assays?
IDH1 mut inh: 0

Results for C[C@@H]1CN([C@H](C)CO)C(=O)c2cccc(NC(=O)C3CCOCC3)c2O[C@@H]1CN(C)Cc1ccc(C(=O)Nc2ccccc2N)cc1 ?
T cruzi growth-1: 81; GASC1 inh: -3; Pf Dd2 inh: 3

What do the screens show for `COc1cccc(NC(=O)N(C)C[C@@H]2Oc3cc(/C=C/c4ccccc4)ccc3S(=O)(=O)N([C@H](C)CO)C[C@H]2C)c1`?
IDH1 mut inh: 2; GASC1 inh: -1; Pf Dd2 inh: -48

Results for C[C@H](CO)N1C[C@H](C)[C@H](CN(C)S(=O)(=O)c2ccccc2)Oc2ncc(C#Cc3cccc(F)c3)cc2C1=O ?
IDH1 mut inh: 1; T cruzi growth-1: 50; GASC1 inh: -3; Pf Dd2 inh: -31

Results for C[C@H](CO)N1C[C@H](C)[C@H](CN(C)CC2CCCCC2)OCCCC[C@H](C)Oc2ccc(NC(=O)Nc3ccccc3)cc2C1=O ?
IDH1 mut inh: 5; T cruzi growth-1: inconclusive; GASC1 inh: 1; Pf Dd2 inh: -77; T cruzi growth-2: 98*; T cruzi growth-3: 60; NIH3T3 tox: 13; 3T3 cytotox 2: 105*
